Source: ChEMBL document CHEMBL1275401, “2'-Deoxy-2'-spirocyclopropylcytidine revisited: a new and selective inhibitor of the hepatitis C virus NS5B polymerase” (J Med Chem, 2010)

Assays:
[1] = Cmax in Sprague-Dawley rat at 10 mg/kg, po; assay type: ADME, organism-based; design: dose 10 mg/kg, route oral; conditions: in vivo
Method in brief: (§1)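 Male Sprague-Dawley rats, three per dose, received a single oral solution in 20% hydroxypropyl-β-cyclodextrin. EDTA blood was collected at 0.5, 1, 2, 4, 7 and 24 h, kept on ice protected from light, and spun at 4 °C within 1 h; plasma was stored at −20 °C. Parent nucleoside was quantified by LC-MS after acetonitrile precipitation (standard curve 5-2000 ng/mL). Noncompartmental analysis.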

[2] = Cytotoxicity against human HuH7 cells expressing CMV-Luc after 3 days by luciferase assay; assay type: cell-based, Huh-7
Method in brief: (§2)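 Huh7 cells stably carrying luciferase under the CMV constitutive promoter, or MT4 cells with luciferase under the HIV LTR promoter, were cultured with or without compound dilutions for 3 days at 37 °C in humidified 5% CO₂. Luciferase activity served as the measure of proliferation, giving the CC₅₀ as 50% inhibition of growth. Values are averages of at least four repeats.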

[3] = AUC (0 to 7 hrs) in Sprague-Dawley rat at 60 mg/kg, po; assay type: ADME, organism-based; design: time < 7 hr, dose 60 mg/kg, route oral; conditions: plasma; method in brief: as §1
[4] = Cytotoxicity against human MT4 cells expressing LTR-Luc after 3 days by luciferase assay; assay type: cell-based; method in brief: as §2
[5] = AUC (0 to 7 hrs) in Sprague-Dawley rat at 10 mg/kg, po; assay type: ADME, organism-based; design: time < 7 hr, dose 10 mg/kg, route oral; conditions: plasma; method in brief: as §1
[6] = Cmax in Sprague-Dawley rat at 60 mg/kg, po; assay type: ADME, organism-based; design: dose 60 mg/kg, route oral; conditions: in vivo; method in brief: as §1
[7] = Tmax in Sprague-Dawley rat at 10 mg/kg, po; assay type: ADME, organism-based; design: dose 10 mg/kg, route oral; conditions: in vivo; method in brief: as §1
[8] = test system: Hepatitis C virus; assay: Antiviral activity against Hepatitis C virus subtype 1b with adaptive mutations of E1202G, T1280I, K1846T […] infected in human HuH7 cells assessed as inhibition of viral replication after 3 days by luciferase assay; assay type: functional, organism-based, Hepacivirus hominis; conditions: genotype 1b, Huh-7, 72 h
Method in brief: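 Huh7-Rep cells carrying the genotype 1b subgenomic luciferase reporter replicon (clone ET; adaptive mutations E1202G, T1280I, K1846T). 2500 cells per well were exposed to a nine-point 1/4 serial dilution of compound. Replication was read out as luciferase activity, and EC50 was derived from it. Values are averages of at least four repeats.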

[9] = Tmax in Sprague-Dawley rat at 60 mg/kg, po; assay type: ADME, organism-based; design: dose 60 mg/kg, route oral; conditions: in vivo; method in brief: as §1
[10] = Cmax in Sprague-Dawley rat at 15 mg/kg, po; assay type: ADME, organism-based; design: dose 15 mg/kg, route oral; conditions: in vivo; method in brief: as §1
[11] = Cmax in Sprague-Dawley rat at 90 mg/kg, po; assay type: ADME, organism-based; design: dose 90 mg/kg, route oral; conditions: in vivo; method in brief: as §1
[12] = AUC (0 to 24 hrs) in Beagle dog at 15 mg/kg, po; assay type: ADME, organism-based, Canis lupus familiaris; design: time < 24 hr, dose 15 mg/kg, route oral; conditions: plasma
Method in brief: (§3)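 Single oral dose given as a solution in 20% hydroxypropyl-β-cyclodextrin to Beagle dogs, three per dose. Blood was taken on EDTA at 0.5, 1, 2, 4, 6, 8, 24 and 48 h, kept on ice away from light, and centrifuged at 4 °C within 1 h; plasma was stored at −20 °C. Analyte was protein-precipitated with acetonitrile and measured by LC-MS (LOQ ≥5.00 ng/mL). Noncompartmental parameters.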

[13] = AUC (0 to 24 hrs) in Beagle dog at 75 mg/kg, po; assay type: ADME, organism-based, Canis lupus familiaris; design: time < 24 hr, dose 75 mg/kg, route oral; conditions: plasma; method in brief: as §3
[14] = Tmax in Beagle dog at 75 mg/kg, po; assay type: ADME, organism-based, Canis lupus familiaris; design: dose 75 mg/kg, route oral; conditions: in vivo; method in brief: as §3
[15] = Tmax in Sprague-Dawley rat at 15 mg/kg, po; assay type: ADME, organism-based; design: dose 15 mg/kg, route oral; conditions: in vivo; method in brief: as §1
[16] = AUC (0 to 24 hrs) in Sprague-Dawley rat at 90 mg/kg, po; assay type: ADME, organism-based; design: time < 24 hr, dose 90 mg/kg, route oral; conditions: plasma; method in brief: as §1
[17] = Tmax in Sprague-Dawley rat at 90 mg/kg, po; assay type: ADME, organism-based; design: dose 90 mg/kg, route oral; conditions: in vivo; method in brief: as §1
[18] = Tmax in Beagle dog at 15 mg/kg, po; assay type: ADME, organism-based, Canis lupus familiaris; design: dose 15 mg/kg, route oral; conditions: in vivo; method in brief: as §3
[19] = Cmax in Beagle dog at 75 mg/kg, po; assay type: ADME, organism-based, Canis lupus familiaris; design: dose 75 mg/kg, route oral; conditions: in vivo; method in brief: as §3
[20] = Cmax in Beagle dog at 15 mg/kg, po; assay type: ADME, organism-based, Canis lupus familiaris; design: dose 15 mg/kg, route oral; conditions: in vivo; method in brief: as §3
[21] = AUC (0 to 7 hrs) in Sprague-Dawley rat at 15 mg/kg, po; assay type: ADME, organism-based; design: time < 7 hr, dose 15 mg/kg, route oral; conditions: plasma; method in brief: as §1

Compound	Cmax [1] [µg/mL]	CC50 at 72 h [2] [µM]	CC50 at 72 h [4] [µM]	AUC(0-t) at 7 h [5] [µg·h/mL]	Tmax [7] [h]	EC50 [8] [µM]	also measured
Nc1ccn([C@@H]2O[C@H](CO)[C@@H](O)C23CC3)c(=O)n1	0.085	> 98.4	> 98.4	0.248	1	7.3	AUC(0-t) at 7 h [3]: 1.64 µg·h/mL; Cmax [6]: 0.527 µg/mL; Tmax [9]: 1.3 h
CC(C)C(=O)O[C@@H]1[C@@H](CO)O[C@@H](n2ccc(N)nc2=O)C12CC2	0.184	> 98.4	> 98.4	2.62	0.7	42.8	
CC(C)C(=O)OC[C@H]1O[C@@H](n2ccc(N)nc2=O)C2(CC2)[C@@H]1OC(=O)C(C)C		> 98.4	> 98.4			20.3	Cmax [10]: 2.39 µg/mL; Cmax [11]: 11.4 µg/mL; AUC(0-t) at 24 h [12]: 37 µg·h/mL; AUC(0-t) at 24 h [13]: 204 µg·h/mL; Tmax [14]: 1.3 h; Tmax [15]: 0.8 h; AUC(0-t) at 24 h [16]: 40 µg·h/mL; Tmax [17]: 0.7 h; Tmax [18]: 1.5 h; Cmax [19]: 42.8 µg/mL; Cmax [20]: 6.3 µg/mL; AUC(0-t) at 7 h [21]: 7.22 µg·h/mL
C[C@@]1(F)[C@H](O)[C@@H](CO)O[C@H]1n1ccc(N)nc1=O		> 98.4	> 98.4			1.9	
C[C@@]1(O)[C@H](O)[C@@H](CO)O[C@H]1n1ccc(N)nc1=O		> 98.4	> 98.4			4.6	
[N-]=[N+]=N[C@]1(CO)O[C@@H](n2ccc(N)nc2=O)[C@H](O)[C@@H]1O [4'-AZIDOCYTIDINE]		> 98.4	> 98.4			4.3	
